According to ChEMBL document CHEMBL4007461, “Synthesis, Antiviral Potency, in Vitro ADMET, and X-ray Structure of Potent CD4 Mimics as Entry Inhibitors That Target the Phe43 Cavity of HIV-1 gp120” (J Med Chem, 2017):
pIC50: −log10 of the molar value.

Experiments:
TZM = experiment: Cytotoxicity against human TZM-bl cells incubated for 3 days by XTT assay; type: cell-based; conditions: tzm, 72 h
How it was run: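 TZM-bl cells, 1 x 10^4/well, cultured overnight at 37 °C. Compounds added at graded concentrations for three days.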

[1] = system: Human immunodeficiency virus 1; experiment: Antiviral activity against HIV1 3B infected in human MT2 cells assessed as inhibition of p24 antigen production pretreated with virus for 30 mins followed by 4 days incubation with cells by sandwich ELISA based multicycle infection assay; type: functional, cell-based
How it was run: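 MT-2 cells were infected with HIV-1 IIIB at 100 TCID50 and preincubated 30 min with graded compound concentrations. Medium was replaced next day. Supernatants were collected 4 days post-infection, lysed with equal volume 5% Triton X-100, and p24 was measured by sandwich ELISA. IC50 came from percent inhibition of p24.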

MT2 = experiment: Cytotoxicity against human MT2 cells incubated for 4 days by XTT assay; type: cell-based; conditions: mt2, 96 h, 96 h
How it was run: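 Run alongside the MT-2 multicycle infection assay. Compound at graded concentrations mixed with an equal volume of MT-2 cells (10^5 cells/ml). Medium replaced next day and culture continued four days.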

[2] = Inhibition of HIV1 HXB2 gp120-mediated cell to cell fusion using human MAGI-CCR5 cells as indicator cells and Env/Tat-expressing HL2/3 cells as effector cells preincubated with MAGI-CCR5 cells for 1 hr followed by HL2/3 cells addition by beta-galactosidase reporter gene assay; conditions: Human immunodeficiency virus 1, HXB2
[3] = Inhibition of HIV1 reverse transcriptase by colorimetric assay; parameters: species or system Human immunodeficiency virus 1
How it was run: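 HIV-1 reverse transcriptase activity measured with a commercial colorimetric reverse transcriptase kit, following the maker's instructions.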

[4] = Aqueous solubility of the compound at 1 to 100 uM in PBS at pH 7.4 after 2 hrs by turbidimetric analysis; type: physicochemical
How it was run: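 DMSO stocks diluted 1:100 into phosphate-buffered saline pH 7.4, giving 1, 3, 10, 30 and 100 µM final in 1% DMSO. Seven replicate wells per concentration, incubated 2 h at 37 °C, absorbance read at 620 nm. Solubility taken as the concentration giving absorbance above the 1% DMSO vehicle.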

[5] = Apparent permeability from apical to basolateral side in human Caco2 cells at 10 uM at pH 7.4 by LC-MS/MS analysis; type: ADME, cell-based; conditions: Caco-2, pH 7.4
How it was run: (§1)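 Caco-2 cells, passage 40-60, seeded on Transwell inserts at 1 x 10^5 cells/cm2 and grown 20 days in DMEM. Monolayers equilibrated 40 min in HBSS. Donor: compound at 10 µM final, 1% DMSO, in HBSS pH 7.4 with lucifer yellow as integrity marker. Sampled at 120 min, A-B and B-A, in duplicate, by LC-MS/MS. Papp = (dQ/dt)/(C0 × A); efflux ratio = Papp(B-A)/Papp(A-B).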

[6] = Apparent permeability from basolateral to apical side in human Caco2 cells at 10 uM at pH 7.4 by LC-MS/MS analysis; type: ADME, cell-based; conditions: Caco-2, pH 7.4; how it was run: as §1
[7] = Metabolic stability in human liver microsomes assessed as compound remaining at 45 mins in presence of NADPH by LC-MS/MS analysis; type: ADME, microsome; conditions: read-out: Stability
[8] = Intrinsic clearance in human liver microsomes assessed per mg protein in presence of NADPH by LC-MS/MS analysis; type: ADME, microsome; conditions: read-out: CLH
[9] = Unbound fraction in human plasma at 5 uM by LC-MS/MS based equilibrium dialysis; type: ADME, cell-free
Cytochrome P450 2C19 = Cytochrome P450 2C19 (Homo sapiens, UniProt P33261); experiment: Inhibition of CYP2C19 in human liver microsomes using mephenytoin as substrate after 60 mins in presence of NADPH by LC-MS/MS analysis; type: ADME
Chain of Cytochrome P450 2C19 (P33261 whole entry): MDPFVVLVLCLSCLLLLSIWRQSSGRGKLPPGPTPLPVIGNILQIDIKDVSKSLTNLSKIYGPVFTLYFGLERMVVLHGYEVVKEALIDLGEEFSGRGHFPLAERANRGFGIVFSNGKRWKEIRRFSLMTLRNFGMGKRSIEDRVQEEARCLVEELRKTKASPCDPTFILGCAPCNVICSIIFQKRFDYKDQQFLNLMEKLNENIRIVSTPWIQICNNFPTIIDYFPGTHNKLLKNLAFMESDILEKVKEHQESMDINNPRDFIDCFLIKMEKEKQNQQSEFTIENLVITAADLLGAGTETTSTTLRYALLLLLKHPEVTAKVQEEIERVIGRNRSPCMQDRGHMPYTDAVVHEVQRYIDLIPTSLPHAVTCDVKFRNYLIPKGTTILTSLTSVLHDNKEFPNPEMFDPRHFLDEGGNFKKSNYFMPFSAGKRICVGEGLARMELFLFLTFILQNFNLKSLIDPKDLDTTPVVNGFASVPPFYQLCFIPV

Cytochrome P450 3A4 = Cytochrome P450 3A4 (Homo sapiens, UniProt P08684); experiment: Inhibition of CYP3A4 in human liver microsomes using midazolam as substrate after 5 mins in presence of NADPH by LC-MS/MS analysis; type: ADME
Chain of Cytochrome P450 3A4 (P08684 whole entry): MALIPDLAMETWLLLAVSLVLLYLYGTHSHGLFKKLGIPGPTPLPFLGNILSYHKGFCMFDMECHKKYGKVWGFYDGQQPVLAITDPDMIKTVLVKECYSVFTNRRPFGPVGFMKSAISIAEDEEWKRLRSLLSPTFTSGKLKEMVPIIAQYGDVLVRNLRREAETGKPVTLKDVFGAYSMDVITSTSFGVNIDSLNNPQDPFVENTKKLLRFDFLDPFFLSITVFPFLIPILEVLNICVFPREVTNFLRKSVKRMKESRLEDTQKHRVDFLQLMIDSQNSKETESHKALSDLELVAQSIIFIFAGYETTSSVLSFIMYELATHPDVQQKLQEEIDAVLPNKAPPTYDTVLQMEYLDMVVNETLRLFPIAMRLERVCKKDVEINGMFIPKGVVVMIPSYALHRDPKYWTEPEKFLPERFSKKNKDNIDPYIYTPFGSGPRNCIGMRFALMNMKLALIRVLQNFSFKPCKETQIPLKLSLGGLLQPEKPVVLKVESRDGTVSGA

Cytochrome P450 2D6 = Cytochrome P450 2D6 (Homo sapiens, UniProt P10635); experiment: Inhibition of CYP2D6 in human liver microsomes using dextromethorphan as substrate after 5 mins in presence of NADPH by LC-MS/MS analysis; type: ADME
Chain of Cytochrome P450 2D6 (P10635 whole entry): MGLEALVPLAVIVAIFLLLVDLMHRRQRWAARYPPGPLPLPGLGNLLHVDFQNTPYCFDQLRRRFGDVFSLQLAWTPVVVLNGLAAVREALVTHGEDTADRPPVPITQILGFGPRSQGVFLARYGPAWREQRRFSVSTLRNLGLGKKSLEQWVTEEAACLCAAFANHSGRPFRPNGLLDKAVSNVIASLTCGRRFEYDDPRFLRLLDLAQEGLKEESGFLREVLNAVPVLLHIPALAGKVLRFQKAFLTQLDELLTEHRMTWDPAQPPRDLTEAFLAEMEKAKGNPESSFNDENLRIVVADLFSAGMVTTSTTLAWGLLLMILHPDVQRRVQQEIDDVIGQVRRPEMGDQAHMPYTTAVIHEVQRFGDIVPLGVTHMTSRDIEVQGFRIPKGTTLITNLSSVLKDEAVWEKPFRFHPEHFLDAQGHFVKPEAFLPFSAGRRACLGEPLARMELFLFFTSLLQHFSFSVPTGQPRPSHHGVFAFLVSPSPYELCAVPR

Cytochrome P450 2C9 = Cytochrome P450 2C9 (Homo sapiens, UniProt P11712); experiment: Inhibition of CYP2C9 in human liver microsomes using tolbutamide as substrate after 60 mins in presence of NADPH by LC-MS/MS analysis; type: ADME
Chain of Cytochrome P450 2C9 (P11712 whole entry): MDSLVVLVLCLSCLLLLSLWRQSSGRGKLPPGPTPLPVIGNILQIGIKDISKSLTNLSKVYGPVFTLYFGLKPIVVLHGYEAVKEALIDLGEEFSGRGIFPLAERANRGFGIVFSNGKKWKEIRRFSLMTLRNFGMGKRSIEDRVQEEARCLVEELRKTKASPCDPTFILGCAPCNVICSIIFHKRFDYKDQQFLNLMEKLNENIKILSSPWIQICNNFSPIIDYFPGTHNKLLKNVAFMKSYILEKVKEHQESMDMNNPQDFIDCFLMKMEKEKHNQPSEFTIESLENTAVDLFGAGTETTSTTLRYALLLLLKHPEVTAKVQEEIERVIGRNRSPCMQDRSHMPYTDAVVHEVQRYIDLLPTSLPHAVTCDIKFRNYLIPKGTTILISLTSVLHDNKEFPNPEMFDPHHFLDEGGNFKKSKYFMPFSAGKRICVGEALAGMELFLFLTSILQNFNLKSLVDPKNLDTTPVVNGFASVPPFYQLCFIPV

[10] = Inhibition of CYP1A in human liver microsomes using ethoxyresorufin as substrate after 5 mins in presence of NADPH by LC-MS/MS analysis
[11] = molecular target: Voltage-gated inwardly rectifying potassium channel KCNH2 (Homo sapiens, UniProt Q12809); experiment: Inhibition of human ERG expressed in CHO cells by patch clamp electrophysiology assay; type: cell-based
Chain of Voltage-gated inwardly rectifying potassium channel KCNH2 (Q12809 whole entry): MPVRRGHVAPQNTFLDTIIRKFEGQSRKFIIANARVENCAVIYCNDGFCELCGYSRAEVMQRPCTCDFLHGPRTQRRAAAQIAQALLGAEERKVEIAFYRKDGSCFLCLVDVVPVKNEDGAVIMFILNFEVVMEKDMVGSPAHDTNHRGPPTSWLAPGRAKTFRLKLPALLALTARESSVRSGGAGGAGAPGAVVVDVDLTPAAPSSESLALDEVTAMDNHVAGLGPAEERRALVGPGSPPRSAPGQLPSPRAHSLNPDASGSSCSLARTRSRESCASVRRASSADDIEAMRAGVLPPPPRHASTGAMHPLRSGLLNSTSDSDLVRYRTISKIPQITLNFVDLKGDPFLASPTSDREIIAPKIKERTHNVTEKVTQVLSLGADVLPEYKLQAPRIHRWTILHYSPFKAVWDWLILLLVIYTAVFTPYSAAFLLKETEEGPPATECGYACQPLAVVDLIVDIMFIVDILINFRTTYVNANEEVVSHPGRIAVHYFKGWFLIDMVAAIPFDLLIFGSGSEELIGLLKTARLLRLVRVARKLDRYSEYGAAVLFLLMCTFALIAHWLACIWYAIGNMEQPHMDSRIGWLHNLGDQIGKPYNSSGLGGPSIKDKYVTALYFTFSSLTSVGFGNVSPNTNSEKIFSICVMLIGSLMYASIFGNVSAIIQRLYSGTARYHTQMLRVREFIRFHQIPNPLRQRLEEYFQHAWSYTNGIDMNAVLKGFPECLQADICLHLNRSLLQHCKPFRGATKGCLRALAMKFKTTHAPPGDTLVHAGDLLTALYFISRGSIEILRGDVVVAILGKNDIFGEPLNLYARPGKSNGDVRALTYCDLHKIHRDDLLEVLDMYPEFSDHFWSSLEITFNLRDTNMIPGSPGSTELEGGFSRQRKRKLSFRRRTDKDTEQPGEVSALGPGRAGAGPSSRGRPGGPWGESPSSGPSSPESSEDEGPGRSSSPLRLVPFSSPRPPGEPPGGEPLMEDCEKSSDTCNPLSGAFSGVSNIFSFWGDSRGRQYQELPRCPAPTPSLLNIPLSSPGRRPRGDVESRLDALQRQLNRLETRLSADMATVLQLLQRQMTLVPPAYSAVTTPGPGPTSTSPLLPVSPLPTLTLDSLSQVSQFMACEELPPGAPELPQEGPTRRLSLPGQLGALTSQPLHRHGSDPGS

[12] = system: Vesicular stomatitis virus; experiment: Antiviral activity against G-glycoprotein expressing VSV; type: functional
How it was run: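 VSV-G pseudovirus made in HEK293T cells from pVPack-VSV-G, MLV gag-pol pVPack-GP and pFB-luc plasmids. Virus was preincubated 30 min with graded compound concentrations, then added to U87-CD4-CXCR4 cells (1 x 10^4/well, plated overnight).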

[13] = system: Human immunodeficiency virus 1; experiment: Antiviral activity against ENV pseudotyped CCR5-tropic HIV1 p1054.TC4.1499; type: functional
[14] = system: Human immunodeficiency virus 1; experiment: Antiviral activity against ENV pseudotyped CCR5-tropic HIV1 p9014_01.TBI.4769; type: functional; conditions: Human immunodeficiency virus 1, p9014_01.TBI.4769
How it was run: (§2)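 Env-pseudotyped viruses made by co-transfecting HEK293T cells with an Env-deleted pSG3 backbone (8 µg) and an Env-expression plasmid (8 µg). Supernatants were harvested 2 days after transfection, filtered, titered and stored at −80 °C. They were used for single-cycle infection, and IC50 was taken from percent inhibition.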

[15] = system: Human immunodeficiency virus 1; experiment: Antiviral activity against ENV pseudotyped CCR5-tropic HIV1 p9021_14.B2.4571; type: functional; conditions: Human immunodeficiency virus 1, p9021_14.B2.4571
[16] = system: Human immunodeficiency virus 1; experiment: Antiviral activity against ENV pseudotyped CCR5-tropic HIV1 subtype C 25711-2, clone 4; type: functional; conditions: Human immunodeficiency virus 1, subtype C 25711-2, clone 4
[17] = system: Human immunodeficiency virus 1; experiment: Antiviral activity against ENV pseudotyped CCR5-tropic HIV1 subtype C 225925-2, clone 22; type: functional; conditions: Human immunodeficiency virus 1, subtype C 225925-2, clone 22; how it was run: as §2
[18] = system: Human immunodeficiency virus 1; experiment: Antiviral activity against ENV pseudotyped CCR5-tropic HIV1 subtype D QA013.70I.ENV.M12; type: functional; conditions: Human immunodeficiency virus 1, subtype D QA013.70I.ENV.M12; how it was run: as §2
[19] = system: Human immunodeficiency virus 1
[20] = system: Human immunodeficiency virus 1; remark: listed apart in the source
[21] = system: Human immunodeficiency virus 1; experiment: microbe, parasite or virus in culture; conditions: Human immunodeficiency virus 1, subtype D/A BF535.W6M.ENV.A1
[22] = system: Human immunodeficiency virus 1; experiment: microbe, parasite or virus in culture; conditions: Human immunodeficiency virus 1, subtype C Du 172, clone 17
[23] = system: Human immunodeficiency virus 1; experiment: microbe, parasite or virus in culture; conditions: Human immunodeficiency virus 1, subtype C ZM109F.PB4
[24] = system: Human immunodeficiency virus 1; experiment: microbe, parasite or virus in culture; conditions: Human immunodeficiency virus 1, subtype C CAP210.2.00.E8
[25] = system: Human immunodeficiency virus 1; experiment: microbe, parasite or virus in culture; conditions: Human immunodeficiency virus 1, subtype C 6055-2, clone 3
[26] = system: Human immunodeficiency virus 1; experiment: microbe, parasite or virus in culture; conditions: Human immunodeficiency virus 1, subtype C QB099.391 M.ENV.B1
[27] = system: Human immunodeficiency virus 1; experiment: microbe, parasite or virus in culture; conditions: Human immunodeficiency virus 1, subtype A/G CRF02_AG clone 263
[28] = system: Human immunodeficiency virus 1; experiment: microbe, parasite or virus in culture; conditions: Human immunodeficiency virus 1, subtype B p1058_11.B11.1550
[29] = system: Human immunodeficiency virus 1; experiment: microbe, parasite or virus in culture; conditions: Human immunodeficiency virus 1, subtype A/E CRF01_AE clone 269
[30] = system: Human immunodeficiency virus 1; experiment: Antiviral activity against X4 tropic HIV1 HXB2 infected in human TZM-bl cells pretreated with virus for 30 mins followed by 3 days incubation with cells by luciferase reporter gene based single cycle infection assay; type: functional, cell-based
How it was run: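 TZM-bl cells (1 x 10^4/well) were cultured overnight at 37 °C. HXB2-Env pseudovirus was preincubated 30 min with graded compound concentrations, then added to the cells for 3 days. Cells were washed and lysed, and luciferase was read. IC50 came from percent inhibition.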

Cc1ccc(-c2ccc(C(=O)NC(CN)c3ncc(CO)s3)[nH]2)cc1F (stereo in doubt)
CC50 (TZM): 38800 nM | pIC50 [1]: 6.12 | CC50 (MT2): 38000 nM | pIC50 [2]: 5.08 | pIC50 [3]: 5.14 | solubility kinetic at 2 h [4]: > 100 µM | Papp A→B at 10 µM [5]: 2.56 ×10⁻⁶ cm/s | Papp B→A at 10 µM [6]: 19.5 ×10⁻⁶ cm/s | remaining at […] [7]: 101% | microsomal CLint [8]: < 10 µL/min/mg | fraction unbound at 5 µM [9]: 0.04 | pIC50 (Cytochrome P450 2C19): < 4.60 | pIC50 (Cytochrome P450 3A4): < 4.60 | pIC50 (Cytochrome P450 2D6): < 4.60 | pIC50 (Cytochrome P450 2C9): < 4.60 | pIC50 [10]: 5.10 | IC50 [11]: 9980 nM | pIC50 [12]: 4.37 | pIC50 [13]: 6.40 | pIC50 [14]: 6.51 | pIC50 [15]: 6.66 | pIC50 [16]: 6.52 | pIC50 [17]: 6.47 | pIC50 [18]: 6.62 | pIC50 [19]: 6.40 | pIC50 [20]: 6.40 | pIC50 [21]: 6.26 | pIC50 [22]: 6.21 | pIC50 [23]: 6.70 | pIC50 [24]: 6.31 | pIC50 [25]: 6.66 | pIC50 [26]: 6.46 | pIC50 [27]: 6.30 | pIC50 [28]: 6.55 | pIC50 [29]: 6.52

Cc1cc(-c2ccc(C(=O)NC(CCN(C)C)c3nc(C)c(CO)s3)[nH]2)ccc1F (stereo in doubt; 69B)
CC50 (TZM): 23500 nM | pIC50 [30]: 5.32 | pIC50 [1]: 5.54 | CC50 (MT2): 23500 nM

NCC(NC(=O)c1ccc(-c2ccc(Cl)cc2)[nH]1)c1ncc(CO)s1 (stereo in doubt; 81B)
CC50 (TZM): 37100 nM | pIC50 [30]: 6.12 | pIC50 [1]: 5.74 | CC50 (MT2): 34500 nM

NCC(NC(=O)c1ccc(-c2ccc(Cl)c(F)c2)[nH]1)c1ncc(CO)s1 (stereo in doubt; 82B)
CC50 (TZM): 33000 nM | pIC50 [30]: 6.24 | pIC50 [1]: 5.92 | CC50 (MT2): 36000 nM

CNCC(NC(=O)c1ccc(-c2ccc(Cl)c(F)c2)[nH]1)c1ncc(CO)s1 (stereo in doubt; 86B)
CC50 (TZM): 17300 nM | pIC50 [30]: 6.02 | pIC50 [1]: 5.40 | CC50 (MT2): 18300 nM

CNCC(NC(=O)c1ccc(-c2ccc(C)c(F)c2)[nH]1)c1ncc(CO)s1 (stereo in doubt; 87B)
CC50 (TZM): 27400 nM | pIC50 [30]: 6.00 | pIC50 [1]: 6.00 | CC50 (MT2): 28300 nM
